ChEMBL document CHEMBL1138835, “Inhibitors of multiple mutants of Plasmodium falciparum dihydrofolate reductase and their antimalarial activities” (J Med Chem, 2004)

Legend:
[1] = target: Bifunctional dihydrofolate reductase-thymidylate synthase (Plasmodium falciparum K1, UniProt P13922, A16V/S108T); test: Binding affinity towards mutant dihydrofolate reductase (A16V+S108T DHFR) of Plasmodium falciparum.
[2] = target: Bifunctional dihydrofolate reductase-thymidylate synthase (Plasmodium falciparum K1, UniProt P13922, C59R/I164L/S108N); test: Binding affinity towards mutant dihydrofolate reductase (C59R+S108N+I164L DHFR) of Plasmodium falciparum
Sequence of Bifunctional dihydrofolate reductase-thymidylate synthase (Plasmodium falciparum K1, UniProt P13922, C59R/I164L/S108N) (P13922 whole entry, looked up, stated change not applied): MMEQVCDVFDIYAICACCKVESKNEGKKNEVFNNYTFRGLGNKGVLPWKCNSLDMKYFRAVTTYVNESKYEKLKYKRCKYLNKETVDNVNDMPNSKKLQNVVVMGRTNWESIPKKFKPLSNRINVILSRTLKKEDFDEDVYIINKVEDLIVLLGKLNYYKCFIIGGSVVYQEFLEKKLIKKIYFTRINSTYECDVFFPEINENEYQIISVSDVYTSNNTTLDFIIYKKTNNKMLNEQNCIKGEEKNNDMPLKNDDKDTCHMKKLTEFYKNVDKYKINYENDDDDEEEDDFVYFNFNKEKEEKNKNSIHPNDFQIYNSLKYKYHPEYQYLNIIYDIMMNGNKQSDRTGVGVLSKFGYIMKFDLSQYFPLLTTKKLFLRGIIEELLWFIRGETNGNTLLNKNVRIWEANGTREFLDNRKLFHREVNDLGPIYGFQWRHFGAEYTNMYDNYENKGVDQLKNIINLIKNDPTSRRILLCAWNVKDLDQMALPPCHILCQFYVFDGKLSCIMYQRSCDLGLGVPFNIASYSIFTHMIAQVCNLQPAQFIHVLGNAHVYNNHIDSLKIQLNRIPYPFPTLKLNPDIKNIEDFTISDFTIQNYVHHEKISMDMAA

[3] = target: Bifunctional dihydrofolate reductase-thymidylate synthase (Plasmodium falciparum K1, UniProt P13922, C59R/N51I/S108N); test: Binding affinity towards mutant dihydrofolate reductase (N51I+C59R+S108N DHFR) of Plasmodium falciparum
Sequence of Bifunctional dihydrofolate reductase-thymidylate synthase (Plasmodium falciparum K1, UniProt P13922, C59R/N51I/S108N) (P13922 whole entry, looked up, stated change not applied): as above

[4] = system: Bifunctional dihydrofolate reductase-thymidylate synthase (Plasmodium falciparum K1), P13922 [UNDEFINED MUTATION]; test: Ratio of binding affinity for mutant (A16V+S108T) to that of wild type dihydrofolate reductase
Sequence of Bifunctional dihydrofolate reductase-thymidylate synthase (Plasmodium falciparum K1), P13922 [UNDEFINED MUTATION] (P13922 whole entry, looked up, stated change not applied): as above
Outline: (§1)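 Each ratio is Ki for the mutant PfDHFR divided by Ki for wild-type PfDHFR. The recombinant enzymes were expressed in E. coli BL21(DE3)pLysS and purified on methotrexate-Sepharose. Ki was derived assuming inhibitors compete with substrate binding.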

[5] = system: Bifunctional dihydrofolate reductase-thymidylate synthase (Plasmodium falciparum K1), P13922 [UNDEFINED MUTATION]; test: Ratio of binding affinity for mutant (C59R+S108N+I164L) to that of wild type dihydrofolate reductase; outline: as §1
[6] = target: Bifunctional dihydrofolate reductase-thymidylate synthase (Plasmodium falciparum K1) (UniProt P13922); test: Ratio of binding affinity for mutant (N51I+C59R+S108N) to that of wild type dihydrofolate reductase; outline: as §1
Sequence of Bifunctional dihydrofolate reductase-thymidylate synthase (Plasmodium falciparum K1) (P13922 whole entry, looked up): as the sequence (P13922 whole entry, looked up, stated change not applied) above

[7] = system: Bifunctional dihydrofolate reductase-thymidylate synthase (Plasmodium falciparum K1), P13922 [UNDEFINED MUTATION]; test: Ratio of binding affinity for mutant (N51I+C59R+S108N+I164L) to that of wild type dihydrofolate reductase; outline: as §1
[8] = target: Bifunctional dihydrofolate reductase-thymidylate synthase (Plasmodium falciparum K1, UniProt P13922, C59R/I164L/N51I/S108N); test: Binding affinity towards mutant dihydrofolate reductase (N51I+C59R+S108N+I164L DHFR) of Plasmodium falciparum
Sequence of Bifunctional dihydrofolate reductase-thymidylate synthase (Plasmodium falciparum K1, UniProt P13922, C59R/I164L/N51I/S108N) (P13922 whole entry, looked up, stated change not applied): as above

[9] = system: KB; test: In vitro cytotoxicity against Plasmodium falciparum infected KB cell line; assay type: functional, cell-based; conditions: Homo sapiens
Outline: (§2)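 Cytotoxicity (IC50, μM) run against three mammalian lines: Vero (African green monkey kidney fibroblasts), KB (human epidermoid carcinoma) and BC (human breast cancer). Testing followed the Skehan et al. protocol.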

[10] = system: Vero; test: In vitro cytotoxicity against Plasmodium falciparum infected vero cell line.; assay type: functional, cell-based; conditions: Chlorocebus sabaeus; outline: as §2
[11] = system: BC; test: Relative antiplasmodial activity to cytotoxicity in Plasmodium falciparum Csl-2 infected BC cells; assay type: functional
[12] = system: KB; test: Relative antiplasmodial activity to cytotoxicity in Plasmodium falciparum Csl-2 infected KB cells; assay type: functional
[13] = system: Vero; test: Relative antiplasmodial activity to cytotoxicity in Plasmodium falciparum Csl-2 infected Vero cells; assay type: functional
[14] = system: BC; test: Relative antiplasmodial activity to cytotoxicity in Plasmodium falciparum TM4/8.2 infected BC cells; assay type: functional
[15] = system: KB; test: Relative antiplasmodial activity to cytotoxicity in Plasmodium falciparum TM4/8.2 infected KB cells; assay type: functional
[16] = system: KB; test: Relative antiplasmodial activity to cytotoxicity in Plasmodium falciparum V1/S infected KB cells; assay type: functional
[17] = system: Vero; test: Relative antiplasmodial activity to cytotoxicity in Plasmodium falciparum V1/S infected Vero cells; assay type: functional
[18] = system: Vero; test: Relative antiplasmodial activity to cytotoxicity in Plasmodium falciparum TM4/8.2 infected Vero cells; assay type: functional
[19] = system: BC; test: In vitro cytotoxicity against BC cell line.; conditions: Homo sapiens

Sequence of Bifunctional dihydrofolate reductase-thymidylate synthase (Plasmodium falciparum K1, UniProt P13922, A16V/S108T) (P13922 whole entry, looked up, stated change not applied): as above

Row | SMILES | Ki [1] [nM] | Ki [2] [nM] | Ki [3] [nM] | Ratio [4] | Ratio [5] | Ratio [6] | Ratio [7] | Ki [8] [nM] | IC50 [9] [nM] | IC50 [10] [nM] | Safety ratio [11] | Safety ratio [12] | Safety ratio [13] | Safety ratio [14] | Safety ratio [15] | Safety ratio [16] | Safety ratio [17] | Safety ratio [18] | IC50 [19] [nM]
1 | CC(C)C1(C)N=C(N)N=C(N)N1c1ccc(Cl)cc1 (stereo not drawn) | 44800 | 4620 | 1370 | 1230 | 127 | 37.5 | > 274 | > 10000 |  |  |  |  |  |  |  |  |  |  | 
2 | NC1=NC(c2cccc(OCc3ccccc3)c2)N(c2cccc(Cl)c2)C(N)=N1 (stereo not drawn) | 3.2 | 3.6 | 3.2 | 1.4 | 1.6 | 1.4 | 3.3 | 7.7 | 8000 | > 50000 | 2.9 | 1.1 | >6.7 | 5.5 | 2 | 1 | >6.1 | >12.5 | 22000
3 | CCCCCCCC1N=C(N)N=C(N)N1c1cccc(Cl)c1 (stereo not drawn) | 3.8 | 0.3 | 1 | 1.4 | 0.1 | 0.4 | 0.3 | 0.8 | 1000 | > 50000 | 12.9 | 7.1 | >357 | 45 | 25 | 0.4 | >20 | >1250 | 1800
4 | NC1=NC(c2cccc(OCCCOc3cc(Cl)c(Cl)cc3Cl)c2)N(c2cccc(Cl)c2)C(N)=N1 (stereo not drawn) | 2.6 | 2.2 | 2 | 0.7 | 0.6 | 0.5 | 1.1 | 4.5 | 7000 | 18000 | 1.9 | 1.3 | 3.5 | 3.3 | 2.3 | 0.8 | 2.1 | 6 | 10000
5 | CC1(C)N=C(N)N=C(N)N1c1cccc(Cl)c1 |  |  |  |  |  |  |  |  | 4000 | 49000 |  |  |  |  |  |  |  |  | 8900
6 | NC1=NC(c2cccc(Oc3ccc(Cl)cc3)c2)N(c2cccc(Cl)c2)C(N)=N1 (stereo not drawn) | 3.5 | 5.1 | 1.9 | 2.7 | 3.9 | 1.5 | 6.1 | 8 | 7000 | 31000 | 3.2 | 2.3 | 10 | 2.6 | 1.8 | 2.2 | 9.7 | 7.9 | 10000
7 | NC1=NC(c2cccc(Oc3cc(Cl)cc(Cl)c3)c2)N(c2cccc(Cl)c2)C(N)=N1 (stereo not drawn) | 4.7 | 0.6 | 1 | 2.6 | 0.3 | 0.6 | 1.5 | 2.7 | 6000 | 28000 | 2.6 | 1.5 | 7.2 | 1.8 | 1.1 | 1.5 | 7.2 | 5.1 | 10000
8 | NC1=NC(c2cccc(Oc3ccccc3)c2)N(c2ccc(Cl)cc2)C(N)=N1 (stereo not drawn) | 2.7 | 132 | 23.6 | 5.4 | 264 | 47.1 | 478 | 239 |  |  |  |  |  |  |  |  |  |  | 
9 | Nc1nc(N)c(-c2cccc(Cl)c2)c(CCCOC(=O)c2ccccc2)n1 |  | 0.8 | 0.8 |  | 0.5 | 0.5 | 2.4 | 3.6 | 8400 | 61000 | 5 | 4.4 | 32.1 | 4.5 | 4 | 1.1 | 8.1 | 29 | 9500
10 | Nc1nc(N)c(-c2cccc(Cl)c2)c(CCCO)n1 |  | 29 | 2.3 |  | 3.2 | 0.25 | 6.1 | 57 | 10100 | 22300 | 7.9 | 5.3 | 11.7 | 13.6 | 9.2 | 1.6 | 3.6 | 20.3 | 15000
11 | Nc1nc(N)c(-c2ccccc2)c(CCCOC(=O)c2ccccc2)n1 |  | 2.7 | 0.7 |  | 0.8 | 0.2 | 4.1 | 14 |  |  |  |  |  |  |  |  |  |  | 
12 | CC(C)C1(C)N=C(N)N=C(N)N1c1cccc(Cl)c1 (stereo not drawn) | 2180 | 213 | 196 | 85 | 8.4 | 7.7 | 18.1 | 472 |  |  |  |  |  |  |  |  |  |  | 
13 | CCc1nc(N)nc(N)c1-c1ccccc1 |  | 25 | 3 |  |  |  |  | 32 |  |  |  |  |  |  |  |  |  |  | 
14 | Nc1nc(N)c(-c2cccc(Cl)c2)c(CCCOC(=O)OCc2ccccc2)n1 |  | 0.8 | 1.1 |  | 0.7 | 0.9 | 3 | 3.6 | 1600 | 5200 | 1.9 | 0.8 | 2.7 | 1.9 | 0.8 | 0.3 | 0.9 | 2.7 | 3600
15 | CC(=O)OCCCc1nc(N)nc(N)c1-c1ccccc1 |  | 18 | 5 |  | 1.7 | 0.5 | 22.3 | 237 |  |  |  |  |  |  |  |  |  |  | 
16 | CCCC1(C)N=C(N)N=C(N)N1c1ccc(Cl)cc1 (stereo not drawn) | 9230 | 3650 | 560 | 2640 | 1040 | 160 | 1270 | 4430 |  |  |  |  |  |  |  |  |  |  | 
17 | Nc1nc(N)c(-c2ccccc2)c(CCCO)n1 |  | 121 | 58.5 |  | 1.4 | 0.7 | 6.5 | 549 |  |  |  |  |  |  |  |  |  |  | 
18 | CC(=O)OCCCc1nc(N)nc(N)c1-c1cccc(Cl)c1 |  | 3.2 | 1.8 |  | 1 | 0.6 | 10.1 | 31.4 | 17000 | 50000 | 5.6 | 9.4 | 27.8 | 6.3 | 10.6 | 3.2 | 9.4 | 31.3 | 10000
19 | NC1=NC(c2cccc(OCc3ccccc3)c2)N(c2ccc(Cl)cc2)C(N)=N1 (stereo not drawn) | 6.2 | 771 | 220 | 8.9 | 1100 | 315 | 911 | 638 |  |  |  |  |  |  |  |  |  |  | 
20 | NC1=NC(c2ccccc2)N(c2ccc(Cl)cc2)C(N)=N1 (stereo not drawn) |  | 1870 | 196 |  |  |  |  | 2440 |  |  |  |  |  |  |  |  |  |  | 
21 | CCCOc1ccc(C2N=C(N)N=C(N)N2c2cccc(Cl)c2)cc1 (stereo not drawn) | 9.3 | 0.5 | 2.1 |  |  |  |  | 2.7 | 6000 | > 50000 | 10.3 | 2.1 | >17.2 | 120 | 24 | 2.1 | >17.2 | >200 | 30000
22 | CCCCCCC1(C)N=C(N)N=C(N)N1c1ccc(Cl)cc1 (stereo not drawn) | 955 | 41.8 | 11.3 | 1590 | 69.6 | 18.8 | 115 | 69.2 |  |  |  |  |  |  |  |  |  |  | 
